Screening data: PubChem, Johns Hopkins Ion Channel Center
RGS4 act = potentiators or activators of RGS4 | HEK293 M3R/inducible RGS4, carbachol calcium flux Fluo4; hits give low values | B-score at 10 µM | 310,000 tested, 0.92% active;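 active = B-score of the integrated calcium signal more than 4 SD below the library mean, with starting fluorescence not abnormally high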;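 note: negative B-score means reduced calcium response which marks RGS4 activation or potentiation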
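Test system: HEK293 cells with stable M3R and inducible RGS4; also added: carbachol at ECmax as muscarinic agonist stimulus; schedule: dye loading 30 min 37 °C, buffer rest 30 min RT; technique: kinetic calcium fluorescence imaging with Fluo4-AM dye, 2 µM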
RGS4 block = human RGS4 inhibition | 310,000 tested, 0.45% active | P49798 | AID 463165 | B-score at 10 µM | HEK293 M3R/RGS4 inducible, Fluo-4 calcium flux; hits give high values; triggered by carbachol at its EC20;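 active = B-score, a plate-corrected calcium signal, over three deviations above library mean, with baseline fluorescence within five deviations of library mean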;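 note: RGS4 expression induced by doxycycline in cells with stable M3 receptor; B-score is computed from the integrated fluorescence ratio over baseline after carbachol; higher B-score means a larger calcium signal and so more RGS4 inhibition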
Target sequence (P49798 whole entry, looked up): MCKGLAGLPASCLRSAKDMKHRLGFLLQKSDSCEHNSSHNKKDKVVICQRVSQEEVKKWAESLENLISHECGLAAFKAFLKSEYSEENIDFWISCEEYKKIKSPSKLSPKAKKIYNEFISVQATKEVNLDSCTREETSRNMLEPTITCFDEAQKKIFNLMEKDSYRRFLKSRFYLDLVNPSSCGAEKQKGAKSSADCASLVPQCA
MrgX1 antag = human MrgX1 receptor antagonism, primary screen. MRGX1-HEK293 calcium flux, Fluo-4, BAM8-22 antagonism; hits give low values. B-score at 10 µM. 310,000 tested, 1.3% active. AID 588676;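 active = calcium-response B-score plate-corrected more than 3 library SD below zero, starting fluorescence within 5 deviations, no agonist response on first addition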;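 note: peak minus trough fluorescence over baseline after final BAM8-22 challenge near maximal dose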
MrgX1 PAM = allosterically activates human MrgX1 receptor signaling. Q96LB2. MrgX1-HEK293, Fluo-4 calcium flux, FDSS; hits give high values. B-score at 10 µM. 310,000 tested, 0.63% active;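 active = plate-corrected calcium response at least 3 library SD above typical, normal starting fluorescence, not activating the receptor alone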;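 note: compound read alongside a low EC10 to EC30 dose of BAM8-22 agonist; peak minus trough fluorescence over baseline measured at the second addition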
MrgX1 agonist = activates human MrgX1 receptor signaling. MrgX1-HEK293 cells, Fluo-4 calcium fluorescence, agonist mode; hits give high values. B-score at 10 µM. 310,000 tested, 0.44% active;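 active = calcium response B-score plate-corrected fluorescence ratio at least 3 library SD, with starting fluorescence B-score inside 5 SD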
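Material: MrgX1-expressing HEK293 cells; input: 15,000 cells per well; doses: test compound given as first of three sequential additions; schedule: overnight plating before 1 h dye loading; technique: Fluo-4 NW calcium-flux fluorescence, kinetic read; evaluation: baseline-normalised fluorescence change ratio, B-scored; control set: plate-wise positive and negative controls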
MrgX1 antag conf = confirmation of human MrgX1 receptor antagonists; MrgX1-HEK293, BAM8-22 calcium flux, Fluo-4; hits give low values; remaining BAM8-22 calcium response % of control (hits give low values), % at 10 µM; AID 602420; shares compounds with MrgX1 antag; 2,300 tested, 19% active;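 active = remaining agonist calcium response no higher than 100% minus 3 SD of agonist-only control wells, with starting fluorescence near control levels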;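 note: agonist BAM8-22 given at a near maximal EC90 to ECmax level; peak minus minimum fluorescence divided by baseline after agonist addition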
HEK293 Ca flux = counter-screen for MrgX1 antagonists: effect in parental HEK293 cells. 4,000 tested, 2% active. shares compounds with MrgX1 antag. Fluo-4 calcium fluorescence, FDSS. AID 624111. fluorescence ratio F(max-min)/F0 at 10 µM;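 active = duplicate-averaged calcium fluorescence ratio at least three times the standard deviation of buffer wells, a nonspecific response in parental cells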
HEK293 Ca counter = MrgX1 allosteric activator counter-screen hit in parental HEK293 cells; shares compounds with MrgX1 antag; parental HEK293 calcium flux, Fluo-4 fluorescence ratio; hits give high values; fluorescence ratio F(max-min)/F0 at 10 µM; 4,000 tested, 0.4% active; AID 624114;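 active = calcium fluorescence ratio, averaged over duplicates, at least 3 SD of the buffer-well ratio, meaning a nonspecific response in receptor-free cells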;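 note: untransfected parental HEK293 lacking MrgX1 used as counterscreen for MrgX1 allosteric activators; fluorescence change taken during the second addition on a kinetic imager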
HEK293 Ca cntr2 = counter-screen for MrgX1 activators: effect in parental HEK293 cells | Fluo-4 calcium fluorescence (FDSS); hits give high values | shares compounds with MrgX1 antag | 4,000 tested, 8.7% active | fluorescence ratio F(max-min)/F0 at 10 µM;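 active = calcium fluorescence ratio at least three times the spread of buffer wells, meaning a non-specific response in parental cells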
* = called active by the depositor. In the library only some 3.5% were active in any assay of this set; here they are far more common.

For CCCn1c(-c2nonc2N)nc2ccccc21 the results were RGS4 act inactive, RGS4 block inactive, MrgX1 antag -8.34*, MrgX1 PAM inactive, MrgX1 agonist inactive, MrgX1 antag conf inactive, HEK293 Ca flux inactive, HEK293 Ca counter inactive and HEK293 Ca cntr2 inactive.
CCC(=O)CCC(=O)c1ccc2ccccc2c1 was read as RGS4 act inactive, RGS4 block inactive, MrgX1 antag inactive, MrgX1 PAM inactive and MrgX1 agonist inactive.
Screening Cc1ccc(C(=O)NN2C(=O)C3C4c5ccccc5C(c5ccccc54)C3C2=O)cc1 (configuration not stated) returned RGS4 act inactive, RGS4 block inactive, MrgX1 antag inactive, MrgX1 PAM inactive and MrgX1 agonist inactive.
Screening CCc1ccc(C2c3[nH]c4ccccc4c3CCN2C(=O)c2cc[n+]([O-])cc2)cc1 (configuration not stated) returned RGS4 act inactive, RGS4 block inactive, MrgX1 antag inactive, MrgX1 PAM inactive and MrgX1 agonist inactive.
`CCc1ccc(N2CC(C(=O)Nc3ccc(S(=O)(=O)N4CCOCC4)cc3)CC2=O)cc1` (configuration not stated) gave RGS4 act inactive, RGS4 block inactive, MrgX1 antag inactive, MrgX1 PAM inactive and MrgX1 agonist inactive.
COc1ccc(NS(=O)(=O)c2cccc(C(=O)NCc3ccco3)c2)cc1 was read as RGS4 act inactive, RGS4 block inactive, MrgX1 antag -6.54*, MrgX1 PAM inactive, MrgX1 agonist inactive, MrgX1 antag conf inactive, HEK293 Ca flux inactive, HEK293 Ca counter inactive and HEK293 Ca cntr2 55.4*.
Screening CC(C)Cc1cc(C(=O)N2N=C(C(F)F)CC2(O)C(F)F)c2ccccc2n1 (configuration not stated) returned RGS4 act inactive, RGS4 block inactive, MrgX1 antag inactive, MrgX1 PAM inactive and MrgX1 agonist inactive.
`O=C1c2ccccc2C(=O)C1c1ccc(O)cc1` gave RGS4 act inactive, RGS4 block inactive, MrgX1 antag inactive, MrgX1 PAM inactive and MrgX1 agonist inactive.
`O=C(NCCCn1ccnc1)c1cccc(S(=O)(=O)Nc2ccc(Br)cc2)c1` gave RGS4 act inactive, RGS4 block inactive, MrgX1 antag -4.55*, MrgX1 PAM inactive, MrgX1 agonist inactive, MrgX1 antag conf inactive, HEK293 Ca flux inactive, HEK293 Ca counter inactive and HEK293 Ca cntr2 inactive.
For COc1ccc(/C=N/N=C/c2ccc(OC)c(OC)c2)cc1OC the results were RGS4 act inactive, RGS4 block inactive, MrgX1 antag inactive, MrgX1 PAM inactive and MrgX1 agonist inactive.
CCN1CCN(C(=O)c2cnn3c(C(F)F)cc(-c4ccc(C)cc4)nc23)CC1 was read as RGS4 act inactive, RGS4 block inactive, MrgX1 antag -8.53*, MrgX1 PAM inactive, MrgX1 agonist inactive, MrgX1 antag conf inactive, HEK293 Ca flux inactive, HEK293 Ca counter inactive and HEK293 Ca cntr2 inactive.
`Cc1ccc(-c2nc3ncccn3c2Nc2ccc3c(c2)OCO3)o1` gave RGS4 act inactive, RGS4 block inactive, MrgX1 antag -5.35*, MrgX1 PAM inactive, MrgX1 agonist inactive, MrgX1 antag conf inactive, HEK293 Ca flux inactive, HEK293 Ca counter inactive and HEK293 Ca cntr2 inactive.
